Assay results as given in the array DNA melting data of Ke et al. (doi:10.1101/2024.01.08.574731).

What was measured:
[1] = folding enthalpy; higher = less favourable; fluorescence melt of hairpins on a sequencing array, two-state fit; conditions: sodium 0.088 M
Summary of the method: (§1)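 With Cy3 and quencher oligos annealed, library hairpins on a sequenced MiSeq flow cell were imaged for Cy3 fluorescence in 50 mM Na-HEPES pH 8.0, 25 mM NaCl, in 2.5 °C steps up to 60 °C. Melting temperature and folding enthalpy were derived from bootstrapped two-state fits of signals normalised to pre-quench Cy3 and to control constructs. Four replicates were combined by inverse variance, with fitted temperatures raised by 9.35 °C to match UV melts.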

[2] = melting temperature; fluorescence melt of hairpins on a sequencing array, two-state fit, raised by 9.35 °C to match UV melts; conditions: sodium 0.088 M
Summary of the method: as §1

Row | Sequence | folding enthalpy [1] | Tm [2]
1 | GCATATGAAAATATGC ((((((....)))))) | -122 kJ/mol | 52.9 °C
2 | GCATATGGAAACACATGC ((((.((....)).)))) | -112 kJ/mol | 35.8 °C
3 | GCATATGGAAACGTATGC (((((.(....).))))) | -139 kJ/mol | 47 °C
4 | GCATCACGAAAGTGGTGC (((.(((....))).))) | -158 kJ/mol | 64.3 °C
5 | GCATCAGCGAAAGCTTGC (((..(((....)))))) | -55 kJ/mol | 41.3 °C
6 | GCATCAGGAAACCAATGC ((((..(....)..)))) | -50.8 kJ/mol | 23.8 °C
7 | GCATCCCCGAAAGGGTGC (((..(((....)))))) | -73.3 kJ/mol | 53.5 °C
8 | GCATCCGAAAGGACGTGC ((((((....)))..))) | -81.1 kJ/mol | 38.3 °C
9 | GCATCCGAAAGGAGATGC ((((((....)))..))) | -141 kJ/mol | 50.1 °C
10 | GCATCCGGAAACGGGTGC (((.(((....))).))) | -165 kJ/mol | 62.7 °C
11 | GCATCCTCGAAAGAGTGC (((..(((....)))))) | -79.9 kJ/mol | 33.1 °C
12 | GCATCGCGAAAGCAAAGC ((.(.((....)).).)) | -40.8 kJ/mol | 38.9 °C
13 | GCATCGCGAAAGCAACGC ((.(.((....)).).)) | -56.4 kJ/mol | 40.6 °C
14 | GCATCGCGAAAGCCCTGC (((..((....))..))) | -32.9 kJ/mol | 33 °C
15 | GCATCGCGAAAGCGAAGC ((.((((....)))).)) | -80.1 kJ/mol | 61.3 °C
16 | GCATCGGGAAACCAATGC ((((.((....)).)))) | -121 kJ/mol | 42.2 °C
17 | GCATCGGGAAACCGATAC (.(((((....))))).) | -57.4 kJ/mol | 41.5 °C
18 | GCATCTCGAAAGAGTGC (((.(((....)))))) | -208 kJ/mol | 53.4 °C
19 | GCATGACGAAAGTCCTGC (((.(((....))).))) | -144 kJ/mol | 51 °C
20 | GCATGAGGAAACCCATGC (((((.(....).))))) | -154 kJ/mol | 48.6 °C
21 | GCATGAGGAAACTCATAC (.(((((....))))).) | -72.1 kJ/mol | 32.6 °C
22 | GCATGAGGAAACTCGTGC (((.(((....))).))) | -198 kJ/mol | 52.9 °C
23 | GCATGCGAAAGCAGTTGC ((((((....)))..))) | -69 kJ/mol | 43 °C

Row | Sequence | folding enthalpy [1] | Tm [2]
24 | GCATGCGAAAGCATCTGC ((((((....)))..))) | -56.2 kJ/mol | 47 °C
25 | GCATGCGAAAGCATTGC ((((((....))).))) | -89.2 kJ/mol | 57.9 °C
26 | GCATGCGCGAAAGCGTGC (((..(((....)))))) | -56 kJ/mol | 51.8 °C
27 | GCATGGAAACATGC (((((....))))) | -129 kJ/mol | 57.4 °C
28 | GCATGGCGAAAGCATTGC (((..((....))..))) | -83.7 kJ/mol | 49.6 °C
29 | GCATGGCGAAAGCCGAGC ((..(((....)))..)) | -71.4 kJ/mol | 55.7 °C
30 | GCATGGCGAAAGCCTCGC ((..(((....)))..)) | -56 kJ/mol | 43.7 °C
31 | GCATGGCGAAAGCCTGGC ((..(((....)))..)) | -76.9 kJ/mol | 53.4 °C
32 | GCATGGCGAAAGCGACGC ((.(.((....)).).)) | -53.2 kJ/mol | 38.3 °C
33 | GCATGGCGAAAGCTAGGC ((.(.((....)).).)) | -90.5 kJ/mol | 52.2 °C
34 | GCATGTCGAAAGACTGC (((.(((....)))))) | -146 kJ/mol | 56.1 °C
35 | GCATGTGGAAACACATAC (.(((((....))))).) | -62.4 kJ/mol | 38.6 °C
36 | GCATTACGAAAGTATTGC (((.(((....))).))) | -123 kJ/mol | 48.9 °C
37 | GCATTAGAAATAATGC ((((((....)))))) | -102 kJ/mol | 48.2 °C
38 | GCATTATCGAAAGATTGC (((..(((....)))))) | -60.3 kJ/mol | 30.6 °C
39 | GCATTCACGAAAGTGTGC (((..(((....)))))) | -76 kJ/mol | 37.6 °C
40 | GCATTCCGAAAGGACTGC (((.(((....))).))) | -92.8 kJ/mol | 50.8 °C
41 | GCATTCCGAAAGGATTGC (((.(((....))).))) | -149 kJ/mol | 54.4 °C
42 | GCATTCGAAAGAAGATGC ((((((....)))..))) | -74.2 kJ/mol | 36.2 °C
43 | GCATTCGAAAGAATATGC ((((((....)))..))) | -104 kJ/mol | 36.1 °C
44 | GCATTCGAAAGAATGC ((((((....)))))) | -118 kJ/mol | 69.2 °C
45 | GCATTCGAAAGAATTTGC ((((((....)))..))) | -70.9 kJ/mol | 30.2 °C
46 | GCATTCGGAAACAAATGC (((((.(....).))))) | -121 kJ/mol | 38 °C

Row | Sequence | folding enthalpy [1] | Tm [2]
47 | GCATTCGGAAACGAACGC ((.((((....)))).)) | -155 kJ/mol | 46.7 °C
48 | GCATTCGGAAACGGATGC ((((.((....)).)))) | -155 kJ/mol | 54 °C
49 | GCATTCTCGAAAGAGTGC (((..(((....)))))) | -102 kJ/mol | 40.9 °C
50 | GCATTGCGAAAGCAGAGC ((..(((....)))..)) | -76.1 kJ/mol | 47.5 °C
51 | GCATTGCGAAAGCAGCGC ((..(((....)))..)) | -67.2 kJ/mol | 54.9 °C
52 | GCATTGCGAAAGCATTGC (((.(((....))).))) | -219 kJ/mol | 55.4 °C
53 | GCATTGCGAAAGCCAAGC ((.(.((....)).).)) | -41.2 kJ/mol | 28.6 °C
54 | GCATTGCGAAAGCCTTGC (((..((....))..))) | -105 kJ/mol | 39.3 °C
55 | GCATTGGGAAACCAGTGC (((.(((....))).))) | -144 kJ/mol | 50.7 °C
56 | GCATTTCCGAAAGGATGC (((..(((....)))))) | -90.6 kJ/mol | 38.4 °C
57 | GCATTTCGAAAGAACTGC (((.(((....))).))) | -134 kJ/mol | 43 °C
58 | GCATTTGAAAAAATGC ((((((....)))))) | -129 kJ/mol | 52.8 °C
59 | GCATTTGGAAACAAGTGC (((.(((....))).))) | -110 kJ/mol | 46.3 °C
60 | GCCAAAACGAAAGTTGGC (((..(((....)))))) | -128 kJ/mol | 51.4 °C
61 | GCCAAACGAAAGTTGGC (((.(((....)))))) | -144 kJ/mol | 56.8 °C
62 | GCCAAAGGAAACTTTGAC (.(((((....))))).) | -91.4 kJ/mol | 32.3 °C
63 | GCCAAAGGAAACTTTGGC (((((((....))))))) | -186 kJ/mol | 64 °C
64 | GCCAACGAAAGTTGAGGC ((((((....)))..))) | -81 kJ/mol | 48.5 °C
65 | GCCAACGGAAACGCTGGC ((((.((....)).)))) | -167 kJ/mol | 52 °C
66 | GCCAACGGAAACGTTGAC (.(((((....))))).) | -68.9 kJ/mol | 46.5 °C
67 | GCCAAGACGAAAGTCGGC (((..(((....)))))) | -99 kJ/mol | 54.6 °C
68 | GCCAAGCGAAAGCAGGGC (((..((....))..))) | -111 kJ/mol | 60.4 °C
